Source: ChEMBL document CHEMBL1141374 (J Med Chem, 2007)

Experiments:
[1] = Cytotoxicity against P-glycoprotein-overexpressing KB-V1 cell line; format: cell-based; details: Homo sapiens
Procedure, shortened: (§1)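 Log-phase cells were diluted to 20 000–30 000 cells/mL, seeded, and left to attach overnight. They were then exposed to compounds at 10^–5–10^–12 M for 72 h at 37 °C in 5% CO2. Viable cells were measured by MTT, with absorbance read at 595 nm. Each compound ran in triplicate in at least three independent assays. IC50 came from nonlinear regression, and average values were reported.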

CCRF-CEM = experiment: Growth inhibition in CCRF-CEM cells; format: functional; details: Homo sapiens
HL-60 = experiment: Growth inhibition in HL60 cells; format: functional; details: Homo sapiens
K562 = experiment: Growth inhibition in K562 cells; format: functional; details: Homo sapiens
A549 = experiment: Growth inhibition in A549 cells; format: functional; details: Homo sapiens
EKVX = experiment: Growth inhibition in EKVX cells; format: functional; details: Homo sapiens
HOP-62 = experiment: Growth inhibition in HOP62 cells; format: functional; details: Homo sapiens
HOP-92 = experiment: Growth inhibition in HOP92 cells; format: functional; details: Homo sapiens
NCI-H226 = experiment: Growth inhibition in NCI-H226 cells; format: functional; details: Homo sapiens
NCI-H23 = experiment: Growth inhibition in NCI-H23 cells; format: functional; details: Homo sapiens
NCI-H322M = experiment: Growth inhibition in NCI-H322M cells; format: functional; details: Homo sapiens
NCI-H460 = experiment: Growth inhibition in NCI-H460 cells; format: functional; details: Homo sapiens
NCI-H522 = experiment: Growth inhibition in NCI-H522 cells; format: functional; details: Homo sapiens
COLO 205 = experiment: Growth inhibition in COLO205 cells; format: functional; details: Homo sapiens
HCC 2998 = experiment: Growth inhibition in HCC2998 cells; format: functional; details: Homo sapiens
[2] = Growth inhibition in HCC116 cells; format: functional; details: Homo sapiens
[3] = Growth inhibition in HCC15 cells; format: functional; details: Homo sapiens
HT-29 = experiment: Growth inhibition in HT29 cells; format: functional; details: Homo sapiens
KM12 = experiment: Growth inhibition in KM12 cells; format: functional; details: Homo sapiens
SW-620 = experiment: Growth inhibition in SW620 cells; format: functional; details: Homo sapiens
SF-268 = experiment: Growth inhibition in SF268 cells; format: functional; details: Homo sapiens
SF-295 = experiment: Growth inhibition in SF295 cells; format: functional; details: Homo sapiens
SF-539 = experiment: Growth inhibition in SF539 cells; format: functional; details: Homo sapiens
SNB-19 = experiment: Growth inhibition in SNB19 cells; format: functional; details: Homo sapiens
SNB-75 = experiment: Growth inhibition in SNB75 cells; format: functional; details: Homo sapiens
U-251 = experiment: Growth inhibition in U251cells; format: functional; details: Homo sapiens
LOX IMVI = experiment: Growth inhibition in LOX IMVI cells; format: functional; details: Homo sapiens
M14 = experiment: Growth inhibition in M14 cells; format: functional; details: Homo sapiens
SK-MEL-28 = experiment: Growth inhibition in SK-MEL-28 cells; format: functional; details: Homo sapiens
SK-MEL-5 = experiment: Growth inhibition in SK-MEL-5 cells; format: functional; details: Homo sapiens
UACC-257 = experiment: Growth inhibition in UACC257 cells; format: functional; details: Homo sapiens
UACC-62 = experiment: Growth inhibition in UACC62 cells; format: functional; details: Homo sapiens
IGROV-1 = experiment: Growth inhibition in IGROV1 cells; format: functional; details: Homo sapiens
OVCAR-3 = experiment: Growth inhibition in OVCAR-3 cells; format: functional; details: Homo sapiens
OVCAR-4 = experiment: Growth inhibition in OVCAR4 cells; format: functional; details: Homo sapiens
OVCAR-5 = experiment: Growth inhibition in OVCAR5 cells; format: functional; details: Homo sapiens
OVCAR-8 = experiment: Growth inhibition in OVCAR8 cells; format: functional; details: Homo sapiens
SK-OV-3 = experiment: Growth inhibition in SKOV3 cells; format: functional; details: Homo sapiens
RXF 393 = experiment: Growth inhibition in RXF393 cells; format: functional; details: Homo sapiens
SN12C = experiment: Growth inhibition in SN12C cells; format: functional; details: Homo sapiens
786-0 = experiment: Growth inhibition in 786-0 cells; format: functional; details: Homo sapiens
A498 = experiment: Growth inhibition in A498 cells; format: functional; details: Homo sapiens
ACHN = experiment: Growth inhibition in ACHN cells; format: functional; details: Homo sapiens
CAKI-1 = experiment: Growth inhibition in CAK1-1 cells; format: functional; details: Homo sapiens
TK-10 = experiment: Growth inhibition in TK10 cells; format: functional; details: Homo sapiens
UO-31 = experiment: Growth inhibition in UO31 cells; format: functional; details: Homo sapiens
PC-3 = experiment: Growth inhibition in PC3 cells; format: functional; details: Homo sapiens
DU-145 = experiment: Growth inhibition in DU145 cells; format: functional; details: Homo sapiens
MCF7 = experiment: Growth inhibition in MCF7 cells; format: functional; details: Homo sapiens
NCI/ADR-RES = experiment: Growth inhibition in NCI/ADR-RES cells; format: functional; details: Homo sapiens
[4] = Growth inhibition in MDA-MB-231/ATCC cells; format: functional; details: Homo sapiens
[5] = Growth inhibition in HS 578T cells; format: functional; details: Homo sapiens
MDA-MB-435 = experiment: Growth inhibition in MDA-MB-435 cells; format: functional; details: Homo sapiens
BT-549 = experiment: Growth inhibition in BT549 cells; format: functional; details: Homo sapiens
T47D = experiment: Growth inhibition in T47D cells; format: functional; details: Homo sapiens
HCT-116 = experiment: Cytotoxicity against HCT116 cell line; format: cell-based; details: Homo sapiens; procedure, shortened: as §1
ZR-75-1 = experiment: Cytotoxicity against ZR-75-1 cell line; format: cell-based; details: Homo sapiens; procedure, shortened: as §1
HeLa = experiment: Cytotoxicity against HeLa cell line; format: cell-based; details: Homo sapiens; procedure, shortened: as §1
[6] = Cytotoxicity against KB-3-1 cell line; format: cell-based; details: Homo sapiens; procedure, shortened: as §1
Tubulin = experiment: Inhibition of tubulin polymerization; format: protein-complex assay, Homo sapiens
Procedure, shortened: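 Kit-based assay run per the manufacturer's instructions. Tubulin (>99% pure, 3 mg/mL) in G-PEM buffer, in a prewarmed plate with compound at 0.03–30 μM. OD340 nm read every 60 s at 37 °C for 1 h.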

Question: Which results are given for COc1ccc(-n2cnnc2-c2cc(OC)c(OC)c(OC)c2)cc1F?
Answer: IC50 [1]: 1480 nM; GI50 (CCRF-CEM): 2570 nM; GI50 (HL-60): 6.03 µM; GI50 (K562): 759 nM; GI50 (A549): 12 µM; GI50 (EKVX): 89.1 µM; GI50 (HOP-62): 2040 nM; GI50 (HOP-92): 5.37 µM; GI50 (NCI-H226): 7.08 µM; GI50 (NCI-H23): 2240 nM; GI50 (NCI-H322M): 8.13 µM; GI50 (NCI-H460): 3.16 µM; GI50 (NCI-H522): 4.57 µM; GI50 (COLO 205): 3.98 µM; GI50 (HCC 2998): 631 nM; GI50 [2]: 3.02 µM; GI50 [3]: 1660 nM; GI50 (HT-29): 3.16 µM; GI50 (KM12): 1450 nM; GI50 (SW-620): 4.07 µM; GI50 (SF-268): 9.33 µM; GI50 (SF-295): 1860 nM; GI50 (SF-539): 3.89 µM; GI50 (SNB-19): 6.31 µM; GI50 (SNB-75): 3.02 µM; GI50 (U-251): 5.13 µM; GI50 (LOX IMVI): 5.13 µM; GI50 (M14): 2240 nM; GI50 (SK-MEL-28): 39.8 µM; GI50 (SK-MEL-5): 2570 nM; GI50 (UACC-257): > 100 µM; GI50 (UACC-62): 3.63 µM; GI50 (IGROV-1): 4.9 µM; GI50 (OVCAR-3): 2090 nM; GI50 (OVCAR-4): 5.25 µM; GI50 (OVCAR-5): 5.62 µM; GI50 (OVCAR-8): 6.31 µM; GI50 (SK-OV-3): 8.32 µM; GI50 (RXF 393): 1700 nM; GI50 (SN12C): 4.68 µM; GI50 (786-0): 3.16 µM; GI50 (A498): 8.13 µM; GI50 (ACHN): 5.62 µM; GI50 (CAKI-1): 2950 nM; GI50 (TK-10): > 100 µM; GI50 (UO-31): 17.8 µM; GI50 (PC-3): 3.02 µM; GI50 (DU-145): 4.79 µM; GI50 (MCF7): 1000 nM; GI50 (NCI/ADR-RES): 2000 nM; GI50 [4]: 6.46 µM; GI50 [5]: 6.46 µM; GI50 (MDA-MB-435): 331 nM; GI50 (BT-549): 9.33 µM; GI50 (T47D): > 100 µM; IC50 (HCT-116): 365 nM; IC50 (ZR-75-1): 367 nM; IC50 (HeLa): 173 nM; IC50 [6]: 399 nM

Question: For CC(=O)O[C@H]1C(=O)[C@@]2(C)[C@H]([C@H](OC(=O)c3ccccc3)[C@]3(O)C[C@H](OC(=O)[C@H](O)[C@@H](NC(=O)c4ccccc4)c4ccccc4)C(C)=C1C3(C)C)[C@]1(OC(C)=O)CO[C@@H]1C[C@@H]2O [PACLITAXEL], which IC50 [1] is on record?
Answer: > 10000 nM

Question: And the IC50 (ZR-75-1)?
Answer: 308 nM

Question: What about the IC50 [6] of the same molecule?
Answer: 23.3 nM

Question: Which IC50 [1] does the source give for COc1cc2c(c(OC)c1OC)-c1ccc(OC)c(=O)cc1[C@@H](NC(C)=O)CC2 [COLCHICINE] here?
Answer: 620 nM

Question: What about the IC50 (HCT-116) of the same molecule?
Answer: 2.75 nM

Question: And the IC50 (ZR-75-1)?
Answer: 522 nM

Question: What about the IC50 (HeLa) of the same molecule?
Answer: 1.84 nM

Question: What about the IC50 [6] of the same molecule?
Answer: 3.99 nM

Question: What does the source list for COc1ccc(/C=C\c2cc(OC)c(OC)c(OC)c2)cc1O [COMBRETASTATIN A4]?
Answer: IC50 [1]: 0.64 nM; IC50 (HCT-116): 0.35 nM; IC50 (ZR-75-1): 0.24 nM; IC50 (HeLa): 0.3 nM; IC50 [6]: 0.78 nM

Question: With COc1cc(-c2nncn2-c2ccc3c(c2)CCN3C)cc(OC)c1OC as the molecule, how does the IC50 (Tubulin) read?
Answer: > 10 µM

Question: And the IC50 (HCT-116)?
Answer: 3290 nM

Question: What about the IC50 (HeLa) of the same molecule?
Answer: 4100 nM
